Data set [1] deals with Human immunodeficiency virus 1. Nature of the data set: Antiviral activity against HIV1 in human TZM-bl cells assessed as viral infectivity by luciferase assay. The format is functional, organism-based. Particulars: Human immunodeficiency virus 1, TZM-bl. The gist of the method:
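TZM-bl cells seeded at 4.0 × 10⁴/well and held overnight. CXCR4-tropic HIV-1 NL4.3 (MOI 0.05) was pre-incubated with compound or solvent for 1 h at 37 °C, then added in duplicate for 4 h and washed off. Cells got fresh medium with compound for 48 h, then lysis and luciferase chemiluminescence. AZT served as positive control. IC50 is the concentration giving 50% inhibition of infection versus infected untreated cells.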

Data set [2] can be described thus: Therapeutic index, ratio of CC50 for human TZM-bl cells to IC50 for HIV1. In kind it is cell-based. The conditions noted are these: read-out: Ratio CC50/IC50. The method in brief: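 Ratio of CC50 from the 48 h MTT assay in TZM-bl cells to IC50 from the NL4.3 luciferase infectivity assay in TZM-bl cells.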
Data set [3] in a line: Cytotoxicity against human TZM-bl cells after 48 hrs by MTT assay. The format is cell-based. The gist of the method: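 TZM-bl cells seeded at 6.0 × 10³/well and incubated 24 h at 37 °C, 5% CO₂. They were then exposed to four compound concentrations (4, 20, 100, 500) or solvent for 48 h. MTT was added for 4 h at 37 °C, followed by overnight solubilization in SDS/DMF/PBS. Absorbance read at 570 nm with a 690 nm reference. Viability was scored relative to untreated cells, and CC50 came from nonlinear curve fitting.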

The test system of data set [4] is TZM-bl. Briefly: (§1) Inhibition of HIV1 gp120 expressed in human HL2/3 cells assessed as compound-treated HL2/3 cell fusion to human TZM-bl cells after 48 hrs by luciferase assay. In kind it is cell-based. Particulars: Human immunodeficiency virus 1. The method in brief: (§2)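 Either HL2/3 cells (HeLa-derived, expressing HIV-1 HxB2 Env plus Tat, Gag, Rev and Nef; G418-maintained) or TZM-bl cells were pre-treated with compound, then washed. Treated cells were co-cultured with the untreated partner line at 1:1 (1.0 × 10⁵ cells/well) for 48 h at 37 °C, 5% CO₂. Luciferase activity was measured and inhibition scored relative to no-compound co-cultures, with Bicyclam as reference. IC50 is the concentration giving 50% inhibition of luciferase expression.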

The nature of data set [5]: as §1. The format is cell-based, Human immunodeficiency virus 1. The method in brief: as §2
The nature of data set [6]: Inhibition of HIV1 gp120 expressed in human HL2/3 cells assessed as Hl2/3 cell fusion to compound-treated human TZM-bl cells after 48 hrs by luciferase assay. The format is cell-based, Human immunodeficiency virus 1. The gist of the method:
as §2

In data set [7] the target is Human immunodeficiency virus type 1 reverse transcriptase (Human immunodeficiency virus 1) (UniProt Q72547). Nature of the data set: Inhibition of HIV1 reverse transcriptase at 50 uM by ELISA. The gist of the method: (§3)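 Single-concentration screens run with commercial kits per the manufacturers' protocols. RT was measured by ELISA kit, with nevirapine 1 mM as positive control. HIV-1 protease was measured by a protease assay kit, with saquinavir 1 mM as positive control.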

Data set [8] addresses Protease (Human immunodeficiency virus 1) (UniProt Q9YQ12). Briefly: Inhibition of HIV1 protease at 50 uM by ELISA. The gist of the method: as §3
A general note: In an ELISA, binding on a coated surface is turned into a signal by an enzyme label.

For data set [9], the system named is Human immunodeficiency virus 1. Briefly: Antiviral activity against HIV1 assessed as inhibition of syncytia formation. The format is functional, organism-based.
[10] abbreviates: Human immunodeficiency virus 1, TZM-bl, 48 h, read-out: IC50.

Activity calls are given as the source filed them. The calls are words filed in the database; no cut-off is given here.

Sequence of Protease (Human immunodeficiency virus 1) (Q9YQ12 as listed by the source): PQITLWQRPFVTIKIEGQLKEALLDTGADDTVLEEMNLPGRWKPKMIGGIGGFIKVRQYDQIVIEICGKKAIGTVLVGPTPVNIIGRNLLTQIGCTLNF

By CC50 is commonly meant the concentration giving 50% cytotoxicity. On to `C=C1CC[C@@H]2[C@]3(C)COC(c4cccc([N+](=O)[O-])c4)O[C@@H]3CC[C@@]2(C)[C@@H]1C/C=C1/C(=O)OC[C@H]1O` (some centres not stated), for which the IC50 in data set [1] (read-out: IC50) is 0.51 µM; in [1] (read-out: pIC50 (converted)) it was 0.513 µM; in data set [5] (setting [10]), 1.6 µM; in data set [6] (tzm-bl) it was “Not Active”. Besides, the selectivity ratio in data set [2] turned out to be 1460. For the same compound, the CC50 at 48 h in data set [3] worked out at 745 µM. In addition, in data set [4], the inhibition entry is “Dose-dependent effect”. In addition, the inhibition entry in data set [7] and in [8] was “inactive” throughout. The inhibition entry in data set [9] was “Active”.

On to `C=C1CC[C@@H]2[C@](C)(CO)[C@H](O)CC[C@@]2(C)[C@@H]1C/C=C1/C(=O)OC[C@H]1O` [ANDROGRAPHOLIDE], for which the IC50 is 0.59 µM in data set [1] (read-out: IC50), 0.589 µM in [1] (read-out: pIC50 (converted)), 1.7 µM in data set [5] (setting [10]) and “Not Active” in [6] (tzm-bl). Besides, the selectivity ratio in data set [2] came out at 2880. The half-maximal cytotoxic concentration (CC50) at 48 h in [3] was determined as 1700 µM. The inhibition result in [4] is “Dose-dependent effect”. The inhibition result in [7] and in data set [8] was “inactive” in each case. The inhibition result in data set [9] was “Active”.

Consider `C=C1CC[C@@H]2[C@]3(C)COC(c4ccc(O)cc4O)O[C@@H]3CC[C@@]2(C)[C@@H]1C/C=C1/C(=O)OC[C@H]1O` (some centres not stated), for which the IC50 is 1.09 µM in data set [1] (read-out: IC50) and 1.1 µM in [1] (read-out: pIC50 (converted)). The selectivity ratio in data set [2] was found to be 164. Also, the CC50 at 48 h in [3] amounted to 179 µM.

For the compound `Br.c1cc(CN2CCCNCCNCCCNCC2)ccc1CN1CCCNCCNCCCNCC1`, the IC50 result was “Not Active” in data set [5] (tzm-bl) and 1.6 µM in [6] (setting [10]).

For the compound `C=C1CC[C@@H]2[C@](C)(CO)[C@H](O)CC[C@@]2(C)[C@@H]1C/C=C1/C(=O)OC[C@H]1OC(=O)c1ccc(Cl)nc1Cl`, the IC50 is 0.83 µM in [1] (read-out: IC50), 0.832 µM in data set [1] (read-out: pIC50 (converted)), 1.1 µM in data set [5] (setting [10]) and “Not Active” in [6] (tzm-bl). Also, the selectivity ratio in data set [2] turned out to be 12500. In addition, in [3], the CC50 at 48 h stood at 10400 µM. The inhibition entry in data set [4] is “Dose-dependent effect”. Further, the inhibition result in data set [7] and in [8] was “inactive” throughout. Also, in data set [9], the inhibition entry was “Active”.

As to `C=C1CC[C@@H]2[C@](C)(COC(=O)NS(=O)(=O)c3ccc(C)cc3)[C@H](O)CC[C@@]2(C)[C@@H]1C/C=C1/C(=O)OC[C@H]1O`, the IC50 in data set [1] (read-out: IC50) was 2.08 µM; in data set [1] (read-out: pIC50 (converted)), 2.09 µM. In addition, the selectivity ratio in data set [2] came out at 978. Further, it took 2040 µM to reach half-maximal cytotoxicity in [3] (CC50 at 48 h).

In the case of `C=C1CC[C@@H]2[C@]3(C)COC(c4ccc(O)c(OC)c4)O[C@@H]3CC[C@@]2(C)[C@@H]1C/C=C1/C(=O)OC[C@H]1O` (some centres not stated), the IC50 was 6.09 µM in data set [1] (read-out: IC50) and 6.03 µM in [1] (read-out: pIC50 (converted)). In addition, the selectivity ratio in data set [2] is 10. The same compound showed a CC50 at 48 h in [3] of 59 µM.

As for `C=C1CC[C@@H]2[C@](C)(CO)[C@H](O)CC[C@@]2(C)[C@@H]1C/C=C1/C(=O)OC[C@H]1OC(=O)c1ccccc1O`, the figures for the IC50 in data set [1] (read-out: IC50) and in data set [1] (read-out: pIC50 (converted)) were 84.2 µM and 85.1 µM, respectively. For the same compound, the selectivity ratio in data set [2] was found to be 12. In addition, half-maximal cytotoxicity in [3] (CC50 at 48 h) was put at 1080 µM.

For `C=C(C)[C@@H]1CC[C@]2(C(=O)NCCCCCCCC(=O)N[C@@H](CC(C)C)[C@H](O)CC(=O)O)CC[C@]3(C)[C@H](CC[C@@H]4[C@@]5(C)CC[C@H](O)C(C)(C)[C@@H]5CC[C@]43C)[C@@H]12`, the IC50 in data set [1] (read-out: IC50) and in data set [1] (read-out: pIC50 (converted)) was 0.1 µM each time.

Consider `C=C1CC[C@@H]2[C@]3(C)COC(c4ccc(O)cc4)O[C@@H]3CC[C@@]2(C)[C@@H]1C/C=C1/C(=O)OC[C@H]1O` (some centres not stated), for which the figures for the IC50 in data set [1] (read-out: IC50) and in data set [1] (read-out: pIC50 (converted)) were 2.1 µM and 2.09 µM, respectively. Also, the selectivity ratio in data set [2] came out at 24. Also, in [3], the CC50 at 48 h turned out to be 50 µM.

Consider `C=C1CC[C@@H]2[C@]3(C)COC(c4ccc5c(c4)OCO5)O[C@@H]3CC[C@@]2(C)[C@@H]1C/C=C1/C(=O)OC[C@H]1O` (some centres not stated), for which the IC50 in data set [1] (read-out: IC50) and in data set [1] (read-out: pIC50 (converted)) was 2.75 µM each time. For the same compound, the selectivity ratio in data set [2] was 599. Also, it took 1650 µM to reach half-maximal cytotoxicity in data set [3] (CC50 at 48 h).

In the case of `C=C1CC[C@@H]2[C@]3(C)COC(c4ccc(Cl)cc4)O[C@@H]3CC[C@@]2(C)[C@@H]1C/C=C1/C(=O)OC[C@H]1O` (some centres not stated), the IC50 in data set [1] (read-out: IC50) was 9.94 µM; in data set [1] (read-out: pIC50 (converted)), 10 µM. The selectivity ratio in data set [2] was determined as 44. The compound also had a CC50 at 48 h in [3] of 440 µM.

The values are drawn from ChEMBL document CHEMBL2086289, “Anti-HIV activity of semisynthetic derivatives of andrographolide and computational study of HIV-1 gp120 protein binding” (Eur J Med Chem, 2012).
